From ChEMBL document CHEMBL4052674, “Discovery of novel quinazoline-2,4(1H,3H)-dione derivatives as potent PARP-2 selective inhibitors” (Bioorg Med Chem, 2017)

Columns and labels:
[1] = target: Poly [ADP-ribose] polymerase 2 (Homo sapiens, UniProt Q9UGN5); test: Inhibition of recombinant human PARP-2 expressed in Escherichia coli BL21 (DE3) using sheared DNA as substrate in presence of biotinylated NAD after 1 hr by ELISA
Homo sapiens = species: Homo sapiens; test: Selectivity index, ratio of IC50 for recombinant human PARP-1 expressed in Escherichia coli BL21 (DE3) to IC50 for recombinant human PARP-2 expressed in Escherichia coli BL21 (DE3)
Summary of the method: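 Human recombinant PARP-1 and PARP-2, expressed from plasmid and purified, were tested for inhibition of enzyme activity by ELISA and by chemical quantitation of NAD⁺. IC50 for each isoform was averaged from two or three independent experiments. The selectivity value is the ratio of the PARP-1 IC50 to the PARP-2 IC50.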

[2] = target: Poly [ADP-ribose] polymerase 1 (Homo sapiens, UniProt P09874); test: Inhibition of recombinant human PARP-1 expressed in Escherichia coli BL21 (DE3) using sheared DNA as substrate in presence of biotinylated NAD after 1 hr by ELISA
Poly [ADP-ribose] polymerase 1, sequence (P09874 whole entry): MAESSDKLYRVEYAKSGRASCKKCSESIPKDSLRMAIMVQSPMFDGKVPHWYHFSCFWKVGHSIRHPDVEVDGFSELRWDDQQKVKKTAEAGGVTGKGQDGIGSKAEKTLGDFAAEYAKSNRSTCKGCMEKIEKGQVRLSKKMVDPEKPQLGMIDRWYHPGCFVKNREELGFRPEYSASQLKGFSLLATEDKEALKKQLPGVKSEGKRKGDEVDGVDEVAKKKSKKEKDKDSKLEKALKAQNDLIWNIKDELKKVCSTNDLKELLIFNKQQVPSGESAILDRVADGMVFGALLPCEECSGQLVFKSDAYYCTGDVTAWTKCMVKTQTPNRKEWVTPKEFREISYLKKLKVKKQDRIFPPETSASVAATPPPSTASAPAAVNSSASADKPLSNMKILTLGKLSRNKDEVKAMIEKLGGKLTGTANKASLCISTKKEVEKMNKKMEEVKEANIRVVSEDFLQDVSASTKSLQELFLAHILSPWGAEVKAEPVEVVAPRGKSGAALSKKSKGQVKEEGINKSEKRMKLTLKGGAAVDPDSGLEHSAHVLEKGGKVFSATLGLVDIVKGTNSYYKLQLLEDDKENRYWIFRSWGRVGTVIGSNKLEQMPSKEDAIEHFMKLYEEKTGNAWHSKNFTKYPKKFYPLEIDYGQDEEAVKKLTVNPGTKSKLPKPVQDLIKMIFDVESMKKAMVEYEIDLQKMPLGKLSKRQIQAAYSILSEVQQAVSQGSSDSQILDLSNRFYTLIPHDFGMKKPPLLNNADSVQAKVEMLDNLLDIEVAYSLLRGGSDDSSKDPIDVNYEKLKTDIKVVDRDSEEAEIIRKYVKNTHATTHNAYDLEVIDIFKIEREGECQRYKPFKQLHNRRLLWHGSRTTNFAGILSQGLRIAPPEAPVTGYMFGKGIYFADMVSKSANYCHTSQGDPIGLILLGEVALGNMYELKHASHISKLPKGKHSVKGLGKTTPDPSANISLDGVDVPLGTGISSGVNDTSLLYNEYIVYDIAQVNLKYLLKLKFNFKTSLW

Poly [ADP-ribose] polymerase 2, sequence (Q9UGN5 whole entry): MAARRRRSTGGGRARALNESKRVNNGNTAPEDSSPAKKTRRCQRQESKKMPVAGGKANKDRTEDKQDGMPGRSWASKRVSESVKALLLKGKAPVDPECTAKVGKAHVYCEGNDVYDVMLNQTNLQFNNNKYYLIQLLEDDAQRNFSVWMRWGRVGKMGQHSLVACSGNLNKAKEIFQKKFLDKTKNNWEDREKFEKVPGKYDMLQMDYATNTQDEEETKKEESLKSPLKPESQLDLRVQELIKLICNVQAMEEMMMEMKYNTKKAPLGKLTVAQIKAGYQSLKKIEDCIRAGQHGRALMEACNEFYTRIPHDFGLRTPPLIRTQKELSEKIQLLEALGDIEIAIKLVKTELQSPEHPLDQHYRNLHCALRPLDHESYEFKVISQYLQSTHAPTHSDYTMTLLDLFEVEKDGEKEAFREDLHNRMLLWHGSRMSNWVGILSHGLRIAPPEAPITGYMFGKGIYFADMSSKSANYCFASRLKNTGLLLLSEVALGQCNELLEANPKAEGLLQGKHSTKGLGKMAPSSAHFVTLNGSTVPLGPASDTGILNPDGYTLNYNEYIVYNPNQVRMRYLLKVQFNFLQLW

Row | Compound | IC50 [1] [µM] | Ratio IC50 (Homo sapiens) | IC50 [2] [µM]
1 | CC(C)(C)OC(=O)N1CC[C@H](C(=O)Nc2cc(Cn3c(=O)[nH]c(=O)c4ccccc43)ccc2Cl)C1 | 0.0091 | 0.7 | 0.0062
2 | CC(C)(C)OC(=O)N1CC[C@H](C(=O)Nc2cc(Cn3c(=O)[nH]c(=O)c4ccccc43)cnc2Br)C1 | > 0.1 | – | > 0.1
3 | O=C(Nc1cc(Cn2c(=O)[nH]c(=O)c3ccccc32)ccc1[N+](=O)[O-])[C@H]1CCNC1 | > 0.1 | – | > 0.1
4 | O=C(Nc1cc(Cn2c(=O)[nH]c(=O)c3ccccc32)cnc1F)[C@H]1CCN(CCC2CC2)C1 | 0.001 | 1.8 | 0.0014
5 | CC(C)(C)OC(=O)N1CC[C@H](C(=O)Nc2cc(Cn3c(=O)[nH]c(=O)c4ccccc43)ccc2N)C1 | > 0.1 | – | > 0.1
6 | O=C(Nc1cc(Cn2c(=O)[nH]c(=O)c3ccccc32)ccc1Br)[C@H]1CCNC1 | > 0.1 | – | > 0.1
7 | O=C(Nc1cc(Cn2c(=O)[nH]c(=O)c3ccccc32)cnc1F)[C@H]1CCNC1 | 0.08 | 0.18 | 0.0137
8 | O=C(Nc1cc(Cn2c(=O)[nH]c(=O)c3ccccc32)cnc1F)[C@H]1CCN(Cc2ccncc2)C1 | 0.0058 | 10.7 | 0.062
9 | O=C(Nc1cc(Cn2c(=O)[nH]c(=O)c3ccccc32)cnc1Cl)[C@H]1CCNC1 | 0.04 | 4.4 | 0.174
10 | O=C(Nc1cc(Cn2c(=O)[nH]c(=O)c3ccccc32)cnc1F)[C@H]1CCN(c2ccccc2)C1 | 0.0041 | 22.8 | 0.0926
11 | O=C(Nc1cc(Cn2c(=O)[nH]c(=O)c3ccccc32)cnc1F)[C@H]1CCN(CC(F)(F)F)C1 | 0.0115 | 40.6 | 0.467
12 | O=C(Nc1cc(Cn2c(=O)[nH]c(=O)c3ccccc32)cnc1F)[C@H]1CCN(C(=O)C2CC2)C1 | 0.0045 | 12 | 0.054
13 | CC(C)(C)OC(=O)N1CC[C@H](C(=O)Nc2cc(Cn3c(=O)[nH]c(=O)c4ccccc43)cnc2Cl)C1 | 0.0122 | 19 | 0.232
14 | CC(C)(C)OC(=O)N1CC[C@H](C(=O)Nc2cc(Cn3c(=O)[nH]c(=O)c4ccccc43)ccc2O)C1 | > 0.1 | – | > 0.1
15 | CC(C)(C)OC(=O)N1CC[C@H](C(=O)Nc2cc(Cn3c(=O)[nH]c(=O)c4ccccc43)ccc2[N+](=O)[O-])C1 | > 0.1 | – | > 0.1
16 | O=C(Nc1cc(Cn2c(=O)[nH]c(=O)c3ccccc32)cnc1F)[C@H]1CCN(CCC(F)(F)F)C1 | 0.0029 | 1 | 0.0031
17 | CC(C)(C)OC(=O)N1CC[C@H](C(=O)Nc2cc(Cn3c(=O)[nH]c(=O)c4ccccc43)cnc2F)C1 | 0.0086 | 4.6 | 0.0398
18 | O=C(Nc1cc(Cn2c(=O)[nH]c(=O)c3ccccc32)cnc1F)[C@H]1CCN(CC2CC2)C1 | 0.0036 | 1.6 | 0.0057
19 | O=C(Nc1cc(Cn2c(=O)[nH]c(=O)c3ccccc32)cnc1F)[C@H]1CCN(Cc2ccccc2)C1 | 0.0054 | 2.5 | 0.0133
20 | CC(C)(C)OC(=O)N1CC[C@H](C(=O)Nc2cncc(Cn3c(=O)[nH]c(=O)c4ccccc43)c2)C1 | > 0.1 | – | > 0.1
21 | O=C(Nc1cncc(Cn2c(=O)[nH]c(=O)c3ccccc32)c1)[C@H]1CCNC1 | 0.22 | 0.04 | 0.0099
22 | CC(C)(C)OC(=O)N1CC[C@H](C(=O)Nc2cc(Cn3c(=O)[nH]c(=O)c4ccccc43)ccc2Br)C1 | 0.068 | 5.1 | 0.346
23 | O=C(Nc1cc(Cn2c(=O)[nH]c(=O)c3ccccc32)cnc1Br)[C@H]1CCNC1 | > 0.1 | – | > 0.1
24 | O=C(Nc1cc(Cn2c(=O)[nH]c(=O)c3ccccc32)ccc1Cl)[C@H]1CCNC1 | > 0.1 | – | > 0.1
25 | O=C(Nc1cc(Cn2c(=O)[nH]c(=O)c3ccccc32)cnc1F)[C@H]1CCN(C2CCC(F)(F)CC2)C1 | 0.0119 | 6.8 | 0.081
